Values after ≈ are worked out from the molar mass of the structure shown. Active and inactive are the calls of the source. No cut-off for these calls is given here.
Tests used:
[1] = tested on: Escherichia coli; experiment: Antibacterial activity against Escherichia coli ATCC 8739 assessed as inhibition of bacterial growth at 1 to 256 ug/ml incubated for 24 hrs by resazurin dye based broth microdilution method; type: functional, organism-based; settings: dose 1-256 µg/ml
How it was run: (§1)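 CLSI broth microdilution in cation-adjusted Mueller Hinton broth, pH 7.4 (±0.2). Compounds dissolved in DMSO at 25.6 mg mL⁻¹ (stock), diluted to 1–256 µg mL⁻¹. Inoculum 5 × 10⁵ CFU mL⁻¹ final; 24 h at 37 °C, static. Resazurin 0.015% then added, 2–4 h more; wells staying blue read as above MIC. Sulfacetamide reference.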

[2] = tested on: Pseudomonas aeruginosa; experiment: Antibacterial activity against Pseudomonas aeruginosa ATCC 27853 assessed as inhibition of bacterial growth at 1 to 256 ug/ml incubated for 24 hrs by resazurin dye based broth microdilution method; type: functional, organism-based; settings: dose 1-256 µg/ml; how it was run: as §1
[3] = tested on: Bacillus subtilis; experiment: Antibacterial activity against Bacillus subtilis ATCC 6051 assessed as inhibition of bacterial growth at 1 to 256 ug/ml incubated for 24 hrs by resazurin dye based broth microdilution method; type: functional, organism-based; settings: dose 1-256 µg/ml; how it was run: as §1
[4] = tested on: Staphylococcus aureus; experiment: Antibacterial activity against Staphylococcus aureus CIP 107093 assessed as inhibition of bacterial growth at 1 to 256 ug/ml incubated for 24 hrs by resazurin dye based broth microdilution method; type: functional, organism-based; settings: dose 1-256 µg/ml; how it was run: as §1
[5] = tested on: Escherichia coli; experiment: Antibacterial activity against Escherichia coli ATCC 8739 assessed as inhibition of bacterial growth incubated for 24 hrs by resazurin dye based broth microdilution method; type: functional; how it was run: as §1
[6] = tested on: Pseudomonas aeruginosa; experiment: Antibacterial activity against Pseudomonas aeruginosa ATCC 27853 assessed as inhibition of bacterial growth incubated for 24 hrs by resazurin dye based broth microdilution method; type: functional; how it was run: as §1
[7] = tested on: Bacillus subtilis; experiment: Antibacterial activity against Bacillus subtilis ATCC 6051 assessed as inhibition of bacterial growth incubated for 24 hrs by resazurin dye based broth microdilution method; type: functional; how it was run: as §1
[8] = tested on: Staphylococcus aureus; experiment: Antibacterial activity against Staphylococcus aureus CIP 107093 assessed as inhibition of bacterial growth incubated for 24 hrs by resazurin dye based broth microdilution method; type: functional; how it was run: as §1
[9] = tested on: HaCaT; experiment: Cytotoxicity against human HaCaT cells incubated for 24 hrs by CyQuant LDH assay; type: toxicity, cell-based
How it was run: (§2)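 HaCaT (10% FCS) or Caco-2 (20% FCS) grown in DMEM with 1% penicillin–streptomycin, 37 °C, 5% CO₂. Seeded in 24-well plates, grown 72 h, rinsed with PBS, then exposed 24 h to compounds at MIC and ½ MIC in fresh DMEM. LDH release measured. Untreated and damaged-cell controls; two independent assays, at least 2 replicates, mean ± SEM.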

[10] = tested on: Caco-2; experiment: Cytotoxicity against human Caco-2 cells incubated for 24 hrs by CyQuant LDH assay; type: toxicity, cell-based; settings: caco-2, 24 h; how it was run: as §2
[11] = tested on: Escherichia coli; experiment: Antibiofilm activity against Escherichia coli ATCC 8739 assessed as inhibition of biofilm formation at 0.5 times of MIC by crystal violet staining based analysis relative to control; type: functional
How it was run: (§3)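 Overnight cultures inoculated into fresh LB with compound at ½ MIC and grown 24 h at 37 °C, static. Growth read at 580 nm. Medium discarded, wells rinsed with distilled water, stained with 0.1% crystal violet, dye solubilized in 30% acetic acid, OD 595 nm; uninoculated-control staining subtracted. At least three independent replicates, mean ± SEM; one-way ANOVA with Dunnett test.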

[12] = tested on: Pseudomonas aeruginosa; experiment: Antibiofilm activity against Pseudomonas aeruginosa ATCC 27853 assessed as inhibition of biofilm formation at 0.5 times of MIC by crystal violet staining based analysis relative to control; type: functional; how it was run: as §3

MIC [5]	MIC [6]	MIC [7]	MIC [8]	SMILES	Activity [1]	Activity [2]	Activity [3]	Activity [4]	other results
–	–	–	–	CC(=O)Nc1ccc(S(=O)(=O)NC(=O)c2ccc(Cl)cc2Cl)cc1	inactive	inactive	inactive	inactive	–
–	–	–	–	CC(=O)Nc1ccc(S(=O)(=O)NC(=O)c2ccccc2)cc1	inactive	inactive	inactive	inactive	–
> 256 µg/mL	> 256 µg/mL	> 256 µg/mL	> 256 µg/mL	Nc1ccc(S(=O)(=O)NC(=O)c2ccc(C(F)(F)F)cc2)cc1	–	–	–	–	–
> 256 µg/mL	> 256 µg/mL	> 256 µg/mL	> 256 µg/mL	COc1cc(C(=O)NS(=O)(=O)c2ccc(N)cc2)ccc1[N+](=O)[O-]	–	–	–	–	–
–	–	–	–	CC(=O)Nc1ccc(S(=O)(=O)NC(=O)c2ccc([N+](=O)[O-])cc2)cc1	inactive	inactive	inactive	inactive	–
> 256 µg/mL	> 256 µg/mL	256 µg/mL (≈ 797 µM)	> 256 µg/mL	Nc1ccc(S(=O)(=O)NC(=O)c2ccc([N+](=O)[O-])cc2)cc1	–	–	–	–	–
32 µg/mL (≈ 149 µM)	> 256 µg/mL	128 µg/mL (≈ 597 µM)	256 µg/mL (≈ 1190 µM)	CC(=O)NS(=O)(=O)c1ccc(N)cc1 [SULFACETAMIDE]	–	–	–	–	Activity [9]: Non-Toxic; Activity [10]: Non-Toxic
–	–	–	–	CC(=O)Nc1ccc(S(=O)(=O)NC(C)=O)cc1	inactive	inactive	inactive	inactive	–
> 256 µg/mL	> 256 µg/mL	> 256 µg/mL	> 256 µg/mL	Nc1ccc(S(=O)(=O)NC(=O)c2cc(F)c(F)c(F)c2)cc1	–	–	–	–	–
–	–	–	–	COc1ccccc1C(=O)NS(=O)(=O)c1ccc(NC(C)=O)cc1	inactive	inactive	inactive	inactive	–
–	–	–	–	COc1cccc(C(=O)NS(=O)(=O)c2ccc(NC(C)=O)cc2)c1	inactive	inactive	inactive	inactive	–
32 µg/mL (≈ 116 µM)	> 256 µg/mL	128 µg/mL (≈ 463 µM)	> 256 µg/mL	Nc1ccc(S(=O)(=O)NC(=O)c2ccccc2)cc1 [SULFABENZAMIDE]	–	–	–	–	inhibition (INH) [11]: 30%; inhibition (INH) [12]: 14%; Activity [9]: Non-Toxic; Activity [10]: Non-Toxic
–	–	–	–	COc1cc(C(=O)NS(=O)(=O)c2ccc(NC(C)=O)cc2)ccc1[N+](=O)[O-]	inactive	inactive	inactive	inactive	–
–	–	–	–	CC(=O)Nc1ccc(S(=O)(=O)NC(=O)c2cc(F)c(F)c(F)c2)cc1	inactive	inactive	inactive	inactive	–
–	–	–	–	CC(=O)Nc1ccc(S(=O)(=O)NC(=O)c2ccc(C(F)(F)F)cc2)cc1	inactive	inactive	inactive	inactive	–
> 256 µg/mL	> 256 µg/mL	> 256 µg/mL	> 256 µg/mL	Nc1ccc(S(=O)(=O)NC(=O)c2ccc(Cl)cc2Cl)cc1	–	–	–	–	–
256 µg/mL (≈ 836 µM)	> 256 µg/mL	64 µg/mL (≈ 209 µM)	256 µg/mL (≈ 836 µM)	COc1ccccc1C(=O)NS(=O)(=O)c1ccc(N)cc1	–	–	–	–	Activity [11]: Active; Activity [12]: Active; Activity [9]: Non-Toxic; Activity [10]: Non-Toxic
32 µg/mL (≈ 104 µM)	> 256 µg/mL	256 µg/mL (≈ 836 µM)	> 256 µg/mL	COc1cccc(C(=O)NS(=O)(=O)c2ccc(N)cc2)c1	–	–	–	–	inhibition (INH) [11]: 42%; inhibition (INH) [12]: 23%; Activity [9]: Non-Toxic; Activity [10]: Non-Toxic

— ChEMBL document CHEMBL5329163, “N-Acylsulfonamide: a valuable moiety to design new sulfa drug analogues” (RSC Med Chem, 2023)
